Results as given in ChEMBL document CHEMBL1142170, “Mechanism of activation of beta-D-2'-deoxy-2'-fluoro-2'-c-methylcytidine and inhibition of hepatitis C virus NS5B RNA polymerase” (Antimicrob Agents Chemother, 2007).

Tests used:
Type in all cases: cell-based
[1] = substrate: C[C@@]1(F)[C@H](O)[C@@H](COP(=O)(O)O)O[C@H]1n1ccc(N)nc1=O; test: (§1) Ratio of Kcat to Km for YMPK activity expressed in Huh7 cells; conditions: Homo sapiens; Huh-7
Method in brief: (§2)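 Human YMPK cloned from Huh-7 cells, 37°C, coupled pyruvate kinase/lactate dehydrogenase assay following NADH at 340 nm. Tris-HCl pH 7.5, 1 mM ATP, MgCl2. Enzyme 80 nM with natural monophosphates, 200 nM with the analog monophosphate. Monophosphate substrate concentration varied, steady-state parameters as mean ± SD.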

[2] = substrate: Nc1ccn([C@@H]2O[C@H](COP(=O)(O)O)[C@@H](O)[C@H]2O)c(=O)n1; test: as §1; conditions: Homo sapiens; Huh-7; method in brief: as §2
[3] = substrate: Nc1ccn([C@H]2C[C@H](O)[C@@H](COP(=O)(O)O)O2)c(=O)n1; test: as §1; conditions: Homo sapiens; Huh-7; method in brief: as §2
[4] = substrate: O=c1ccn([C@@H]2O[C@H](COP(=O)(O)O)[C@@H](O)[C@H]2O)c(=O)[nH]1; test: as §1; conditions: Homo sapiens; Huh-7; method in brief: as §2
[5] = substrate: C[C@@]1(F)[C@H](O)[C@@H](COP(=O)(O)O)O[C@H]1n1ccc(N)nc1=O; test: (§3) Activity of human YMPK expressed in Huh7 cells assessed as phosphorylation by coupled enzyme assay; conditions: Huh-7; method in brief: as §2
[6] = substrate: Nc1ccn([C@@H]2O[C@H](COP(=O)(O)O)[C@@H](O)[C@H]2O)c(=O)n1; test: as §3; conditions: Huh-7; method in brief: as §2
[7] = substrate: Nc1ccn([C@H]2C[C@H](O)[C@@H](COP(=O)(O)O)O2)c(=O)n1; test: as §3; conditions: Huh-7; method in brief: as §2
[8] = substrate: O=c1ccn([C@@H]2O[C@H](COP(=O)(O)O)[C@@H](O)[C@H]2O)c(=O)[nH]1; test: as §3; conditions: Huh-7; method in brief: as §2
[9] = substrate: O=c1ccn([C@@H]2O[C@H](CO)[C@@H](O)[C@H]2O)c(=O)[nH]1; test: Ratio of Kcat to Km for UCK1 activity expressed in Huh7 cells; conditions: Homo sapiens; Huh-7
Method in brief: (§4)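 His-tagged human UCK-1 cloned from Huh-7 cells, assayed at 25°C by pyruvate kinase/lactate dehydrogenase coupling, NADH oxidation at 340 nm. Buffer 64 mM Tris-HCl pH 7.5, 1 mM ATP, Mg2+, phosphoenolpyruvate. Enzyme 41 nM, or 410 nM for 2′-C-methyl cytidines. Substrate concentration varied. Steady-state parameters reported as mean ± SD.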

[10] = substrate: O=c1ccn([C@@H]2O[C@H](CO)[C@@H](O)[C@H]2O)c(=O)[nH]1; test: Activity of human UCK1 expressed in Huh7 cells assessed as phosphorylation by coupled enzyme assay; conditions: Huh-7; method in brief: as §4

B1: UMP-CMP kinase (Homo sapiens), P30085 (protein)
chain: MKPLVVFVLGGPGAGKGTQCARIVEKYGYTHLSAGELLRDERKNPDSQYGELIEKYIKEGKIVPVEITISLLKREMDQTMAANAQKNKFLIDGFPRNQDNLQGWNKTMDGKADVSFVLFFDCNNEICIERCLERGKSSGRSDDNRESLEKRIQTYLQSTKPIIDLYEEMGKVKKIDASKSVDEVFDEVVQIFDKEG
Question: With B1 as the protein, how does the kcat/Km [1] read?
Answer: Its kcat/Km is 12000 M⁻¹ s⁻¹.

Question: What about the kcat/Km [2] of the same protein?
Answer: The kcat/Km was 540000 M⁻¹ s⁻¹.

Question: What about the kcat/Km [3] of the same protein?
Answer: The kcat/Km was 36000 M⁻¹ s⁻¹.

Question: And the kcat/Km [4]?
Answer: Its kcat/Km is 540000 M⁻¹ s⁻¹.

Question: What about the kcat [5] of the same protein?
Answer: Its kcat is 3.3 s⁻¹.

Question: And the Km [6]?
Answer: Its Km is 56 µM.

Question: And the kcat [6]?
Answer: Its kcat is 30 s⁻¹.

Question: And the Km [7]?
Answer: Its Km is 837 µM.

Question: What about the kcat [7] of the same protein?
Answer: Its kcat is 30 s⁻¹.

Question: And the Km [8]?
Answer: Its Km is 151 µM.

Question: What about the kcat [8] of the same protein?
Answer: The kcat was 81 s⁻¹.

B2: Uridine-cytidine kinase 1 (Homo sapiens), Q9HA47 (protein)
chain: MASAGGEDCESPAPEADRPHQRPFLIGVSGGTASGKSTVCEKIMELLGQNEVEQRQRKVVILSQDRFYKVLTAEQKAKALKGQYNFDHPDAFDNDLMHRTLKNIVEGKTVEVPTYDFVTHSRLPETTVVYPADVVLFEGILVFYSQEIRDMFHLRLFVDTDSDVRLSRRVLRDVRRGRDLEQILTQYTTFVKPAFEEFCLPTKKYADVIIPRGVDNMVAINLIVQHIQDILNGDICKWHRGGSNGRSYKRTFSEPGDHPGMLTSGKRSHLESSSRPH
Question: What does the source list for B2?
Answer: kcat/Km [9]: 1300 M⁻¹ s⁻¹; Km [10]: 407 µM; kcat [10]: 0.51 s⁻¹
